pIC50: −log10 of the molar value. Active and inactive are the calls of the source. The rule behind the calls is not given here.
Legend:
[1] = target: T1, Protein cereblon/Fibroblast growth factor receptor 2 (Homo sapiens, UniProt P21802+Q96SW2); test: PROTAC activity at CRBN/FGFR2 in human KATO III stomach cancer cell line assessed as FGFR2 degradation measured for 6 hrs in presence of MG132 by immunoblot analysis; type: cell-based
Outline: (§1)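 KATO III cells were pretreated with 1 μM proteasome inhibitor (MG132 or bortezomib), then exposed to degrader at 100 nM for 6 h. FGFR2 was read by immunoblot against β-actin loading, with ECL detection.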

BaF3 [2] = test: Antiproliferative activity against mouse BaF3 cells expressing Tel-FGFR4 assessed as cell growth inhibition measured after 72 hrs by celltiter-glo reagent based assay; type: functional; conditions: BaF3, 72 h
Outline: (§2)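 Ba/F3 cells stably expressing cytoplasmic TEL-FGFR1, -2, -3 or -4 fusions were treated in 96-well format, final DMSO 0.1%, for 72 h. Viability read by CellTiter-Glo luminescence after 10 min at room temperature. Inhibition calculated from blank- and control-corrected RLU; IC50 from 4-parameter concentration–response fit.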

[3] = target: T1, Protein cereblon/Fibroblast growth factor receptor 2; test: PROTAC activity at CRBN/FGFR2 in human KATO III stomach cancer cell line assessed as FGFR2 degradation measured for 6 hrs in presence of bortezomib by immunoblot analysis; type: cell-based; outline: as §1
NCI-H1975 = test: Antiproliferative activity against human NCI-H1975 cells assessed as reduction in cell viability measured for 72 hrs by celltiter-glo reagent based assay; type: functional; conditions: NCI-H1975, 72 h
Outline: (§3)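 Cancer lines KATO III, SNU16, NCI-H716, NCI-H1975, MV-4-11 and HEK293T treated 72 h; antiproliferative IC50 given as mean ± s.d. from three independent biological experiments.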

SNU-16 = test: Antitumor activity against human SNU-16 cells xenografted in BALB/c nude mouse assessed as reduction in ERK1/2 phosphorylation in tumor at 20 mg/kg, po measured at 4 hrs; type: functional, organism-based
Outline: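 Female BALB/c nude mice, 5 weeks old (20–22 g), s.c. right-flank SNU-16 implants, randomized by body weight into groups (n = 5) once tumours reached 50–100 mm3. Dosing 20 mg/kg/day intragastric in 0.5% CMC-Na for 15 d; vehicle controls. Tumour width and length measured every 2 days; tumours harvested 4 h after last dose and lysates immunoblotted for pFGFR, FGFR2, pPLCγ, pErk.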

[4] = target: Fibroblast growth factor receptor 2 (Homo sapiens) (UniProt P21802); test: Induction of FGFR2 receptor internalization in human KATO III stomach cancer cell line at 100 nM measured for 6 hrs by immunofluorescence assay; type: cell-based; conditions: filed as activator
Outline: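 KATO III cells treated with 100 nM for 3 or 6 h, fixed in 2% formaldehyde 2 min, blocked 5% BSA 1 h, anti-FGFR2 overnight, Alexa Fluor 488 secondary 1 h, DAPI 10 min; imaged by fluorescence microscopy.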

[5] = Antiproliferative activity against human HEK293T cells assessed as reduction in cell viability measured for 72 hrs by celltiter-glo reagent based assay; type: toxicity, HEK-293T; outline: as §3
[6] = Cmax in mouse at 20 mg/kg, po measured at 0.25 to 24 hrs by LC-MS/MS analysis; conditions: in vivo
[7] = Toxicity in ICR mouse assessed as morphological changes in heart at 20 mg/kg, po measured for 30 days by hematoxyin-eosin staining based analysis; type: organism-based; conditions: in vivo, 720 h, time 30 day
Outline: (§4)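 ICR mice (n = 6) were dosed orally at 20 mg/kg/day for 30 days, alongside vehicle-treated controls. Mortality and clinical signs were checked daily. At the end, body and organ weights were recorded. Heart, liver, spleen, lung and kidney were examined by hematoxylin and eosin staining.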

[8] = target: Macrophage colony-stimulating factor 1 receptor (Homo sapiens) (UniProt P07333); test: Induction of CSF1R degradation in human THP-1 cells at 0.5 to 10 uM measured for 6 hrs Western blot analysis; type: cell-based; conditions: dose 0.0005-10 µM, in the assay text read “0.5 nM to 10 uM” for “0.5 to 10 uM”
Outline: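 THP-1 cells exposed 6 h to 0.5–10,000 nM degrader (from 10 mM DMSO stock, final DMSO below 0.5%); lysates in 2× loading buffer, SDS-PAGE, PVDF, anti-CSF1R (1:1000) with β-actin loading control, ECL detection.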

[9] = target: Fibroblast growth factor receptor 1 (Homo sapiens) (UniProt P11362); test: Induction of FGFR1 degradation in human NCI-H1581 cells at 100 nM measured for 6 hrs Western blot analysis relative to control; type: cell-based
Outline: (§5)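 NCI-H1581 (FGFR1), MCF7 (FGFR3) and Huh7 (FGFR4) cells, which endogenously express the isoforms, treated with 100 nM for 6 h; isoform levels by Western blot against β-actin, three biologically independent experiments.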

[10] = Nephrotoxicity in ICR mouse assessed as effect on creatinine level at 20 mg/kg, po measured for 30 days; type: toxicity, organism-based; conditions: in vivo, 720 h, time 30 day
Outline: (§6)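 ICR mice given 20 mg/kg/day orally for 30 days (n = 6), vehicle controls; mortality and clinical signs checked daily, then AST/ALT and creatinine, organ weights, haematology and H&E of heart, liver, spleen, lung, kidney.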

[11] = target: T1, Protein cereblon/Fibroblast growth factor receptor 2; test: PROTAC activity at CRBN/FGFR2 in human KATO III stomach cancer cell line assessed as FGFR2 degradation by measuring FGFR2 expression level upto 100 nM by Western blotting analysis; type: cell-based; conditions: time 12.0 hrs, TDE = time-dependent effect
Outline: (§7)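 KATO III cells treated 6 h across 0.5–10,000 nM (DMSO stock, final DMSO below 0.5%); FGFR2 immunoblotted, quantified as FGFR2/β-actin ratio normalized to DMSO-treated cells, three independent biological experiments; DC50 and Dmax derived from the curve.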

[12] = target: T1, Protein cereblon/Fibroblast growth factor receptor 2; test: PROTAC activity at CRBN/FGFR2 in human KATO III stomach cancer cell line assessed as FGFR2 degradation by measuring FGFR2 expression level at 0.5 to 100 nM measured for 6 hrs by Western blotting analysis; type: cell-based; conditions: dose 0.5-100 nM; outline: as §7
[13] = target: Fibroblast growth factor receptor 3 (Homo sapiens) (UniProt P22607); test: Induction of FGFR3 degradation in human MCF7 cells at 100 nM measured for 6 hrs Western blot analysis; type: cell-based; outline: as §5
[14] = target: Fibroblast growth factor receptor 3 (Homo sapiens) (UniProt P22607); test: Inhibition of partial length human FGFR3 at 1000 nM by KINOMEscan analysis relative to control
Outline: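 97-kinase scanEDGE panel screened at 1000 nM; results reported as % Ctrl, lower values meaning stronger inhibition.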

[15] = Hepatotoxicity in ICR mouse assessed as effect on AST level at 20 mg/kg, po measured for 30 days; type: toxicity, organism-based; conditions: in vivo, 720 h, time 30 day; outline: as §6
[16] = Toxicity in ICR mouse assessed as morphological changes in kidney at 20 mg/kg, po measured for 30 days by hematoxyin-eosin staining based analysis; type: organism-based; conditions: in vivo, 720 h, time 30 day; outline: as §4
[17] = tested on: KATO III stomach cancer cell line; test: Induction of cell cycle arrest in human KATO III stomach cancer cell line assessed as accumulation of cells at G0/G1 phase […] by flow cytometry analysis; type: functional, cell-based
Outline: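 KATO III cells harvested with EDTA-free trypsin, fixed in cold 70% ethanol overnight at −20 °C, stained with DNA staining solution 30 min at room temperature, analysed by flow cytometry.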

BaF3 [18] = test: Antiproliferative activity against mouse BaF3 cells expressing Tel-FGFR3 assessed as cell growth inhibition measured after 72 hrs by celltiter-glo reagent based assay; type: functional; conditions: BaF3, 72 h; outline: as §2

T1 sequence (P21802 22-821 limits assumed): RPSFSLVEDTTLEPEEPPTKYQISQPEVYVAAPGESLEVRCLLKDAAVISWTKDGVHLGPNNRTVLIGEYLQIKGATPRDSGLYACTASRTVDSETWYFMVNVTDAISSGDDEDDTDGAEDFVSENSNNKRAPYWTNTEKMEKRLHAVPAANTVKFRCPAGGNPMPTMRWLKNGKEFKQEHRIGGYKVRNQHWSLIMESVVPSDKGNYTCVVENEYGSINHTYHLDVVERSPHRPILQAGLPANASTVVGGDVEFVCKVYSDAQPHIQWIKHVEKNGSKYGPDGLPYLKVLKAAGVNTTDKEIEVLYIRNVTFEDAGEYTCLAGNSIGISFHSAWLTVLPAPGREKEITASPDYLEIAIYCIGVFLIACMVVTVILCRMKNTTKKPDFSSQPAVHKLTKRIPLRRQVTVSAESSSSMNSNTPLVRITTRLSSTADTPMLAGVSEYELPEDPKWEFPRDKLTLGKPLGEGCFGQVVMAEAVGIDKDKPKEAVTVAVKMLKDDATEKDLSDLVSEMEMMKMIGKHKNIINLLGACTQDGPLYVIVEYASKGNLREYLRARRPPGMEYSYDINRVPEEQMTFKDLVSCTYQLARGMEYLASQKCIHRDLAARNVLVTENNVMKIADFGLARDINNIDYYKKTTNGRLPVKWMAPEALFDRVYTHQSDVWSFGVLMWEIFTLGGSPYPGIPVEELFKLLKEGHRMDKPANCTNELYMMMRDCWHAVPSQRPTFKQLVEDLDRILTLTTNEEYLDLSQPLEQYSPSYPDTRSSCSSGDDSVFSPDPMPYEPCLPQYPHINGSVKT
T1 sequence (Q96SW2 whole entry partner): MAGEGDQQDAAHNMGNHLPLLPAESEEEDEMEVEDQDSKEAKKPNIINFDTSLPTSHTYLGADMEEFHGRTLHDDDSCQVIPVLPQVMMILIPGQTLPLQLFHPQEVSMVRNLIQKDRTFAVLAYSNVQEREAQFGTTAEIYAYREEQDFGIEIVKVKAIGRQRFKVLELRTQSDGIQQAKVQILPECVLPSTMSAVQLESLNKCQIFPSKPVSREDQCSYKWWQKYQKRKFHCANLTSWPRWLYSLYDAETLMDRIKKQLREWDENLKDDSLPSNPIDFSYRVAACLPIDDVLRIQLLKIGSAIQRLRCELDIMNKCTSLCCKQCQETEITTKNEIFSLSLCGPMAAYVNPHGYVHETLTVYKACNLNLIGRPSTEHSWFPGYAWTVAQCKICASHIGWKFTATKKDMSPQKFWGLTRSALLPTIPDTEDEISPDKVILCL
Fibroblast growth factor receptor 3 (Homo sapiens), sequence (P22607 23-806 limits assumed): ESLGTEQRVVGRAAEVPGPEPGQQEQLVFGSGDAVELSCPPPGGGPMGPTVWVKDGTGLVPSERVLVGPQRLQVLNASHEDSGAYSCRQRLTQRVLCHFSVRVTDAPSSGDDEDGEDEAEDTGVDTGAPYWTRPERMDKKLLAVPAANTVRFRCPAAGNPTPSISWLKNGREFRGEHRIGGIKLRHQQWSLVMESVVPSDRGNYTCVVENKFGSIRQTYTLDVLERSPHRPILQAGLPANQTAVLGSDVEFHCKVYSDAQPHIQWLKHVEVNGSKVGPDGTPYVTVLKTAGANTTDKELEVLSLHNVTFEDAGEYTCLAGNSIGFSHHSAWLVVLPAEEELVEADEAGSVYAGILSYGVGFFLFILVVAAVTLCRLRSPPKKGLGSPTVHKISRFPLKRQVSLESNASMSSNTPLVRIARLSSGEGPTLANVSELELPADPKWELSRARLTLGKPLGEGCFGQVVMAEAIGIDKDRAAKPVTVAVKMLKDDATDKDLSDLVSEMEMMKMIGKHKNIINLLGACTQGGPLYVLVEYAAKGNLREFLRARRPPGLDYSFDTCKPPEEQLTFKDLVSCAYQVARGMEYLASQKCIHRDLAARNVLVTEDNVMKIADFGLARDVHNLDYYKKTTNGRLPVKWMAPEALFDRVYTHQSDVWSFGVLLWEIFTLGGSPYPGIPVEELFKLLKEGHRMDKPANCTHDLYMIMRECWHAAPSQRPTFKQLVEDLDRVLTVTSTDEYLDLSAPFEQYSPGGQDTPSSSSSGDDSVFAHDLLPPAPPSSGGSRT
Macrophage colony-stimulating factor 1 receptor (Homo sapiens), sequence (P07333 whole entry): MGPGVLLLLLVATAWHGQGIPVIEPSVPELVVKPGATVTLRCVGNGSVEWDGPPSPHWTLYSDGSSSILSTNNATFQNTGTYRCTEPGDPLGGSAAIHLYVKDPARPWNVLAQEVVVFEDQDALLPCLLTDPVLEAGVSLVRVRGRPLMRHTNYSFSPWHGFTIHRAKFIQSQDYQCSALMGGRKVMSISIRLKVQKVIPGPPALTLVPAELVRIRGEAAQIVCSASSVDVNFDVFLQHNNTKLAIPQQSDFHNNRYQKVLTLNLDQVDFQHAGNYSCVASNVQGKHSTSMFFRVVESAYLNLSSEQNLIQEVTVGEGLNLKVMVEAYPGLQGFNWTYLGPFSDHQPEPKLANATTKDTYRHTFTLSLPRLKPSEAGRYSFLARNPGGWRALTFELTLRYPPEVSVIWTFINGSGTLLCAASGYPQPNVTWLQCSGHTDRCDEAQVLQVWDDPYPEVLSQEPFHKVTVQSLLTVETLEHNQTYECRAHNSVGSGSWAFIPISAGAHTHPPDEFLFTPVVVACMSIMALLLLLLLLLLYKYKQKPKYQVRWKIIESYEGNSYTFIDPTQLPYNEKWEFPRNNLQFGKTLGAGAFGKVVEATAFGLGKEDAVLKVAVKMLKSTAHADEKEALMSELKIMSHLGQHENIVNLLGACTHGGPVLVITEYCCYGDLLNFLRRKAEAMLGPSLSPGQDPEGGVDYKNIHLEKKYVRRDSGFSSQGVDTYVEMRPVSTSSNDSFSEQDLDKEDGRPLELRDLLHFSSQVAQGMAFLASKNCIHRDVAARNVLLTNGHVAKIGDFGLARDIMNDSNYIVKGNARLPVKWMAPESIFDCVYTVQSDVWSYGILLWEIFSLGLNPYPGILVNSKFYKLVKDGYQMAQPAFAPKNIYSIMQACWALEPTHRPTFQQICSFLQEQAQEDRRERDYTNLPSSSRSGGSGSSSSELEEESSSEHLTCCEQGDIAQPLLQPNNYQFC
Fibroblast growth factor receptor 2 (Homo sapiens), sequence (P21802 22-821 limits assumed): as the sequence (P21802 22-821 limits assumed) above
Fibroblast growth factor receptor 1 (Homo sapiens), sequence (P11362 22-822 limits assumed): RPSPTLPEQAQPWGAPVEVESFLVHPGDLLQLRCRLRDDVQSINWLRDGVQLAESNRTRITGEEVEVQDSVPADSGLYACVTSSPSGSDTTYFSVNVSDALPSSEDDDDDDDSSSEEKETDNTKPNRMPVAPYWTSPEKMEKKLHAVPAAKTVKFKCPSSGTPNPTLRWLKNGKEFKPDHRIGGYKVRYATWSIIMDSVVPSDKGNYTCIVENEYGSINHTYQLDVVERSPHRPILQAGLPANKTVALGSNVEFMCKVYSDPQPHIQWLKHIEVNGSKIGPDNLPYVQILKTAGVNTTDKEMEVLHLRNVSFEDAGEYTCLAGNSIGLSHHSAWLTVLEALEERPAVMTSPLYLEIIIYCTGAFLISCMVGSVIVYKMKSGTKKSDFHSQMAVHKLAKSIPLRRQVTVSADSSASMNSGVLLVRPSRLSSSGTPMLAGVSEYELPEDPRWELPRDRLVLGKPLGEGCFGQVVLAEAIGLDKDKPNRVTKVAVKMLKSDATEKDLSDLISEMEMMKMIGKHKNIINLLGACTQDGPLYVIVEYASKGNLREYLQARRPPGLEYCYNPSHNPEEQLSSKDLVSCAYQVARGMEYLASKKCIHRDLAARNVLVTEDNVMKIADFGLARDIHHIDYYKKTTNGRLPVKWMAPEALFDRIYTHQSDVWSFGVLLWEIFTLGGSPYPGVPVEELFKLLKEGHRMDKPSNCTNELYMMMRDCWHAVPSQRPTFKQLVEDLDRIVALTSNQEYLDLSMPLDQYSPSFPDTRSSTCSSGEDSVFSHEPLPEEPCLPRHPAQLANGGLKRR

## COc1cc(OC)c(Cl)c(NC(=O)N(C)c2cc(Nc3ccc(N4CCN(C(=O)C5CCN(c6ccc7c(c6)C(=O)N(C6CCC(=O)NC6=O)C7=O)CC5)CC4)cc3)ncn2)c1Cl (stereo not given)
[1]
  Activity: inactive
BaF3 [2]
  pIC50: < 5.00
[3]
  Activity: inactive
NCI-H1975
  pIC50: < 5.00
SNU-16
  Activity: Active
[4]
  Activity: Active
[5]
  IC50 at 72 h: > 10 µM
[6]
  Cmax: 82.1 ng/mL
[7]
  Activity: Non-Toxic
[8]
  Activity: inactive
[9]
  Activity: 43%
[10]
  Activity: Non-Toxic
[11]
  Activity: Tde
[12]
  Activity: inactive
[13]
  Activity: inactive
[14]
  inhibition: 71%
[15]
  Activity: Non-Toxic
[16]
  Activity: Non-Toxic
[17]
  Activity: Active
BaF3 [18]
  pIC50: 6.86

From ChEMBL document CHEMBL5338796, “Discovery of a Selective and Orally Bioavailable FGFR2 Degrader for Treating Gastric Cancer” (J Med Chem, 2023)
